In paper PMC9930943 (Asian Pacific Journal of Cancer Prevention : APJCP, 2022):
Read-outs that look alike come from different tables or passages of the source.

Legend:
U-87MG cells [1] = experiment: PI staining cell cycle analysis by flow cytometry; assay type: cell-based, human; conditions: 11.91 µM, 24 hours
Summary of the method: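 6 × 10⁵ U-87MG cells/well attached for 24 h, then given 11.91 µM for 24 h. Detached with trypsin-EDTA at 37°C for 2 min, fixed in cold 70% ethanol for 1 h. Stained 30 min at RT in the dark in 1 ml 0.1% sodium citrate with 0.05 mg PI and 50 µg RNase. Sub-G1, G0/G1, S and G2/M percentages by flow cytometry.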

[2] = tested on: intracellular ROS in U-87MG cells; experiment: Intracellular ROS assay with DCFH-DA probe; assay type: cell-based, human; conditions: 11.91 M (so in the source), 12 hours, P < 0.01
Summary of the method: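 6 × 10⁵ U-87MG cells/well attached for 24 h, then given 11.91 µM for 12 h. Loaded with DCFH-DA (10 µM final) in serum-free medium for 30 min at 37°C in the dark and washed twice with RPMI 1640. DCF fluorescence of 1 × 10⁴ cells read on a fluorescence plate reader as RFU. Three independent experiments.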

AGO1522 cells = experiment: MTT cell viability assay, AGO1522; assay type: cell-based, human; conditions: for IC50: Homo sapiens, Skin fibroblast
Summary of the method: (§1)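 U-87MG (RPMI-1640, 7.5 × 10³ cells/well, 24 h attachment) and AGO1522 (low-glucose DMEM) grown with 10% FBS and pen/strep at 37°C, 5% CO₂. DMSO stocks diluted in medium to 3, 6.25, 12.5, 25, 50 and 100 µM, for 24 and 48 h. MTT 5 mg/ml for 4 h, formazan dissolved in DMSO, A570 nm. Viability relative to untreated cells; IC50 calculated. Triplicates, three experiments.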

[3] = tested on: caspase-3 activity in U-87MG cells; experiment: Caspase-3/CPP32 fluorometric activity assay; assay type: cell-based, human; conditions: 11.91 µM, 24 hours (method: 12 hours), P<0.01
U-87MG cells [4] = experiment: MTT cell viability assay, U-87MG; assay type: cell-based; conditions: Homo sapiens
Summary of the method: as §1

[5] = 24 h, read-out: IC50 U-87MG 24 hours
[6] = 48 h, read-out: IC50 U-87MG 48 hours
[7] = 24 h, read-out: IC50 AGO1522 24 hours
[8] = 48 h, read-out: IC50 AGO1522 48 hours

Molecule | cells in G1 (U-87MG cells [1]) | level of ROS compared to unexposed cells [2] | effects on normal skin cells of AGO1522 (AGO1522 cells; AGO1522 cells, in words) | caspase 3 activation compared to unexposed cells [3] | IC50 (U-87MG cells [4]; [5]) | IC50 (U-87MG cells [4]; [6]) | IC50 (AGO1522 cells; [7]) | IC50 (AGO1522 cells; [8])
5-(6-bromo-2-chloroquinolin-3-yl)-9a-hydroxy-8,8-dimethyl-4-nitro-2,3,5,5a,7,8,9,9a-octahydroimidazo[1,2-a]quinolin-6(1H)-one [5c] | 41% | significantly higher | minimal effects | significant increase |  |  |  | 
CC(=O)O[C@H]1C(=O)[C@@]2(C)[C@H]([C@H](OC(=O)c3ccccc3)[C@]3(O)C[C@H](OC(=O)[C@H](O)[C@@H](NC(=O)c4ccccc4)c4ccccc4)C(C)=C1C3(C)C)[C@]1(OC(C)=O)CO[C@@H]1C[C@@H]2O [Paclitaxel, reference compound] |  |  |  |  | 17.4 ± 0.85 µM | 42.2 ± 0.78 µM | 42.9 ± 1.42 µM | 25.8 ± 1.09 µM
O=c1[nH]c(O)c(C2C([N+](=O)[O-])=C3NCCN3c3nc4cc(Cl)ccc4cc32)c(=O)[nH]1 (stereo not drawn) [5e, 5-(9-chloro-4-nitro-1,2,3,5-tetrahydrobenzo[g]imidazo[1,2-a] [1,8]naphthyridin-5-yl) -6-hydroxypyrimidine-2,4 (1H, 3H) -dione] |  |  |  |  | 22.6 ± 0.84 µM | 16.3 ± 1.03 µM | 43 ± 0.89 µM | 22.9 ± 0.95 µM
